Data from PubChem BioAssay.
Activity calls are given as the source filed them.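 The calls were made as follows, unless noted: active = inhibition above 20% together with a positive visual image hit; inconclusive = visual image hit but inhibition not above 20%; inactive = no visual image hit.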

Legend:
[1] = inhibitors of TNFa-induced NFkB p65 translocation, primary screen, imaging, HUVEC, MLSMR starter and 10KST1 sets (AID 438); conditions: HUVEC TNFa-induced p65 nuclear translocation; cell count: measured here: nuclei count (cytotoxicity indicator), at 2.08 µM; inhibition: at 2 µM, stronger effect = higher value, 0% TNFa-plus-vehicle, 100% no-TNFa wells;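 also: compound added about 3h40 before a 20 min TNFalpha stimulation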;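 as to inhibition: signal is the nuclear over cytoplasmic p65 intensity ratio per well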
[2] = inhibitors of mutant huntingtin aggregation, primary screen, imaging, exon1htt(103Q)mCFP cells, high-content imaging (AID 483;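 active = visual image review flags a hit and inhibition of aggregation exceeds 20%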;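 also: compound exposure lasted 3 days before fixation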;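 as to nuclei count: percent of the per-plate median nuclei count of sample wells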); conditions: exon1htt(103Q)mCFP cell line, aggregate imaging, at 2 µM; inhibition of aggregation: stronger effect = higher value; nuclei count: measured here: cell count, toxicity
[3] = inhibitors of E-selectin induction by TNFa, primary screen, imaging, HUVEC, immunofluorescence, MLSMR starter and 10KST1 sets (AID 487;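 active = visually confirmed hit in the image check and inhibition above 20%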;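 as to inhibition: signal is fraction of cell area covered by stained E-selectin grains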;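 as to nuclei count: 100% = median nuclei count of all wells on the same plate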); conditions: HUVEC TNFalpha-induced E-selectin immunofluorescence imaging, at 2 µM; inhibition: stronger effect = higher value; nuclei count: measured here: cell number, toxicity
[4] = biological target: Voltage-gated potassium channel subunit beta-2 (Rattus norvegicus) (UniProt P62483); experiment: KvBeta enzyme negative modulators, primary screen, biochemical, NADPH fluorescence (AID 622;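 active = fluorescence slope higher than the sample average by over 3 SD, cut at about -0.22 in these data, passing the limit was not always enough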;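 also: slope of raw intensity against log time taken from 70 to 1610 s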); conditions: recombinant KvBeta, 4-cyanobenzaldehyde reduction, at 10 µM, stronger effect = higher value
Chain of Voltage-gated potassium channel subunit beta-2 (Rattus norvegicus) (P62483 whole entry, looked up): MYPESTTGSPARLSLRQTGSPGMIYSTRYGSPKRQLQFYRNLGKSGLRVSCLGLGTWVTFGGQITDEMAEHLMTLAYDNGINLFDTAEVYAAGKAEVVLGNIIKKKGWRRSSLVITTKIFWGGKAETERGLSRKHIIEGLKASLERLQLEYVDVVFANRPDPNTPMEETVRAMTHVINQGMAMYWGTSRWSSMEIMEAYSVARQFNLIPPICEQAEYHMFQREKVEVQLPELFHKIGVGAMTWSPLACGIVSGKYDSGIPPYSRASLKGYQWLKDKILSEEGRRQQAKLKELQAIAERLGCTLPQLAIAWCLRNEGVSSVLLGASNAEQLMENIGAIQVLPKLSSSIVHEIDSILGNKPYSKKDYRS

[5] = biological target: Voltage-gated potassium channel subunit beta-2 (Rattus norvegicus) (UniProt P62483); experiment: KvBeta positive modulators, primary screen, biochemical, NADPH fluorescence (AID 623;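 active = NADPH fluorescence slope more negative than the mean of all samples by about 3 SD, 99.7% confidence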;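 also: fluorescence intensity change per second fitted from 20 to 320 s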); conditions: Recombinant KvBeta, NADPH fluorescence decrease slope, 10 min; at 10 µM; stronger effect = lower value
[6] = biological target: Muscarinic acetylcholine receptor M4 (Homo sapiens) (UniProt P08173); experiment: compounds altering M4/GIRK thallium flux, either direction, primary screen, M4 allosteric agonist project, cell-based, HEK293 M4/GIRK, BTC-AM (AID 625;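 active = fluorescence slope after compound addition differing from the mean of all tested samples at 99.7% confidence, mostly higher but some lower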;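 also: thallium influx through GIRK channels coupled to M4 in HEK293 cells with BTC-AM dye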); conditions: at 10 µM, actives lie on both sides
Chain of Muscarinic acetylcholine receptor M4 (Homo sapiens) (P08173 whole entry, looked up): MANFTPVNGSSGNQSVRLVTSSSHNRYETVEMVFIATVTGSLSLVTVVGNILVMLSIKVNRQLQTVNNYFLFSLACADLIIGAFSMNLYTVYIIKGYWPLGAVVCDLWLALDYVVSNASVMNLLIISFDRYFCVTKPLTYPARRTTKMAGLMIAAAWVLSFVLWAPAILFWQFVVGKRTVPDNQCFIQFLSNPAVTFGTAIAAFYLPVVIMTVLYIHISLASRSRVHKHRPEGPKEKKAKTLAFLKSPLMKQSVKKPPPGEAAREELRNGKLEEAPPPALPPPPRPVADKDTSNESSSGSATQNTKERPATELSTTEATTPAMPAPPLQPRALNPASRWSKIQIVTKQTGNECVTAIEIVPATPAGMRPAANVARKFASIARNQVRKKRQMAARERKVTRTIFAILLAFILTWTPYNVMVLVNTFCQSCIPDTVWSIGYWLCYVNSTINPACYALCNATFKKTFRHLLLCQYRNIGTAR
Method in brief: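 Assay system: HEK293 cells with M4 receptor and GIRK channels / Controls: carbachol and DMSO controls / Schedule: 1 h dye loading, 2 min kinetic read / Technique: kinetic fluorescence with BTC-AM dye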

[7] = inhibitors of Sendai virus-induced IRF3 signaling, primary screen, TLR/RLR signaling modifier project, cell-based, Sendai virus stimulus, luciferase, 10K MLSCN set (AID 602276;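 active = inhibition at or above 50% at 10 µM; inactive = inhibition below 50%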;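 also: firefly luciferase from ISG56 promoter only with Renilla not read in this screen; 0% = Sendai virus plus DMSO and 100% = medium plus DMSO without virus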); conditions: HEK293 RL24 IRF3 luciferase reporter, at 10 µM, stronger effect = higher value
[8] = inhibitors of poly I:C-induced TLR3 signaling, primary screen, cell-based, poly I:C stimulus, luciferase, 10K MLSCN set (AID 602277;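 active = inhibition of the reporter signal at or above 50%; inactive = inhibition below 50%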); conditions: HEK293-TLR3 RL24 IRF3 luciferase reporter, at 10 µM, stronger effect = higher value

SMILES	cell count [1]	inhibition [1]	inhibition of aggregation [2]	nuclei count [2] [%]	inhibition [3]	nuclei count [3] [%]	fluorescence slope [4]	NADPH fluorescence slope [5]	fluorescence slope [6]	inhibition [7]	inhibition [8]
O=S(=O)(Cc1ccc(Cl)cc1)Nc1ccc2c(c1)OCO2	291	-12.5% (inactive)	10.4% (inactive)	99.4	-35.3% (inactive)	123	-0.454 (inactive)	-5.8e-05 (inactive)	0.00401 (inactive)	7.86% (inactive)	9.38% (inactive)
Cc1cc(=O)n(CC(C)C)c(O)c1C#N	432	1.5% (inactive)	9.1% (inactive)	94.3	-11.8% (inactive)	109	-0.581 (inactive)	-3.7e-05 (inactive)	0.00407 (inactive)	13% (inactive)	-7.21% (inactive)
COc1cc(C2c3c(oc4c(C)cc(C)cc4c3=O)C(=O)N2Cc2cccnc2)cc(OC)c1OC (stereo unspecified)	632	0.3% (inactive)	7.3% (inactive)	106	-4.3% (inactive)	97.5	-0.552 (inactive)	1.8e-05 (inactive)	0.0049 (inactive)	-24.2% (inactive)	3.14% (inactive)
CCCC(=O)N1CCN(c2ccc(NC(=O)c3ccc(Br)o3)cc2)CC1	232	0.6% (inactive)	7.1% (inactive)	58.2	-64.1% (inactive)	116	-0.457 (inactive)	6.7e-06 (inactive)	0.00487 (inactive)	-9.3% (inactive)	-42.4% (inactive)
CC(=O)Nc1ccc(OC(=O)c2cccnc2)cc1	367	0.3% (inactive)	-13.8% (inactive)	103	-194% (inactive)	112	-0.318 (inactive)	-4.9e-05 (inactive)	0.00601 (inactive)	-10.8% (inactive)	-12.7% (inactive)
O=C(Nc1ccc(Cc2ccncc2)cc1)C1CC1	447	2.9% (inactive)	-6.1% (inactive)	100	-33.5% (inactive)	118	-0.605 (inactive)	2.8e-05 (inactive)	0.00686 (inactive)	7.94% (inactive)	15.6% (inactive)
CCOC(=O)N1CCN(C(=O)C2CC(=O)N(Cc3ccc(OC)cc3)C2)CC1 (stereo unspecified)	607	-14.6% (inactive)	-1.6% (inactive)	112	-28.6% (inactive)	111	-0.566 (inactive)	-1e-05 (inactive)	0.0052 (inactive)	13.3% (inactive)	18.5% (inactive)
COCCCNC(=O)C1CCCN(C(=O)Nc2ccc(OC)cc2)C1 (stereo unspecified)	675	-14.8% (inactive)	-11.8% (inactive)	107	52.7% (inactive)	49.2	-0.315 (inactive)	-5.2e-05 (inactive)	0.007 (inactive)	16.2% (inactive)	4.9% (inactive)
O=C(CS(=O)(=O)c1cn(Cc2ccc(F)cc2)c2ccccc12)N1CCCCC1	474	-0.2% (inactive)	-5% (inactive)	116	16.9% (inactive)	110	-0.303 (inactive)	-6.4e-05 (inactive)	0.00645 (inactive)	3.28% (inactive)	11.2% (inactive)
CCn1ncc(C2=NOC(C(=O)NCc3ccccc3)C2)c1C (stereo unspecified)	309	-20.8% (inactive)	-64.1% (inactive)	2.2	-53.2% (inactive)	105	-0.446 (inactive)	3.3e-05 (inactive)	0.00637 (inactive)	17.4% (inactive)	73.3% (active)
CCCc1cn(S(=O)(=O)c2ccc(OC)cc2OC)nc1N	364	-8.7% (inactive)	7.3% (inactive)	100	-38.9% (inactive)	119	-0.537 (inactive)	-3.9e-05 (inactive)	0.00411 (inactive)	-0.283% (inactive)	5.1% (inactive)
Cc1c(NS(=O)(=O)c2ccc3c(c2)c(=O)n(C)c(=O)n3C)c(=O)n(-c2ccccc2)n1C	394	-4.4% (inactive)	-4.4% (inactive)	124	-27.8% (inactive)	115	-0.412 (inactive)	0.000112 (inactive)	0.00512 (inactive)	11.2% (inactive)	25% (inactive)
COC(=O)c1ccc(CSc2nc(-c3ccc(OC)cc3)nc3c2c(=O)n(C)c(=O)n3C)o1	487	8.9% (inactive)	-0.5% (inactive)	89.2	-5.9% (inactive)	103	-0.409 (inactive)	0.000102 (inactive)	0.00884 (inactive)	24% (inactive)	30.6% (inactive)
COc1ccccc1C1C(C(C)=O)=C(O)C(=O)N1CCc1ccccc1 (stereo unspecified)	373	9.5% (inactive)	-6.3% (inactive)	105	-33.5% (inactive)	103	-0.549 (inactive)	-3.7e-05 (inactive)	0.00483 (inactive)	10.7% (inactive)	18.1% (inactive)
Cc1nn(Cc2ccccc2)c(C)c1NC(=O)CCC(=O)O	667	23.6% (active)	-6.6% (inactive)	112	17.9% (inactive)	105	-0.49 (inactive)	1.1e-05 (inactive)	0.00488 (inactive)	-5.04% (inactive)	-12.9% (inactive)
Cc1cccc(Cn2c(=O)n(Cc3ccco3)c(=O)c3ccccc32)c1	659	0.5% (inactive)	-10.9% (inactive)	122	-39% (inactive)	113	-0.608 (inactive)	-3.9e-05 (inactive)	0.00404 (inactive)	0.06% (inactive)	-5.18% (inactive)
Cc1cc(=O)oc2ccc(OCC(=O)N3CCC(C)CC3)cc12	400	-3.9% (inactive)	-30.5% (inactive)	103	-41.1% (inactive)	104	-0.567 (inactive)	-4.1e-05 (inactive)	0.00366 (inactive)	17.3% (inactive)	8.48% (inactive)
Cc1ccc(C)c(-c2nc3ccc(N)cc3[nH]2)c1	340	3.9% (inactive)	30.3% (inactive)	77.7	-114% (inactive)	100	-0.0465 (active)	-3.5e-05 (inactive)	0.00338 (inactive)	15.4% (inactive)	-9.14% (inactive)
CC(C)CCNC(=O)CCNS(=O)(=O)c1ccc(Cl)cc1	538	-19.2% (inactive)	1.9% (inactive)	79.8	-36.9% (inactive)	91.3	-0.566 (inactive)	-1.2e-05 (inactive)	0.00577 (inactive)	22.9% (inactive)	25.9% (inactive)
CC(=O)Nc1cccc(NC(=O)CSc2nnnn2C)c1	754	-2.1% (inactive)	-16.5% (inactive)	104	-135% (inactive)	131	-0.481 (inactive)	-5.6e-05 (inactive)	0.00501 (inactive)	21.2% (inactive)	13.5% (inactive)
CCc1cc2c(NCCC(=O)O)nc(C)nc2s1	222	-13.7% (inactive)	13.8% (inactive)	79	-7.8% (inactive)	104	-0.575 (inactive)	-4e-05 (inactive)	0.00598 (inactive)	2.05% (inactive)	15.1% (inactive)
CC(O)c1nc2ccccc2n1C1CCCCC1 (stereo unspecified)	631	-19.6% (inactive)	-4.7% (inactive)	99.7	-16.4% (inactive)	111	-0.585 (inactive)	4.8e-06 (inactive)	0.00511 (inactive)	20.2% (inactive)	24.7% (inactive)
CCOC(=O)c1c(C)oc2ccc(O)c(CN3CCCCC3)c12	376	-0.9% (inactive)	-42.7% (inactive)	102	-90.5% (inactive)	81.7	-0.383 (inactive)	2.5e-05 (inactive)	0.00399 (inactive)	17.3% (inactive)	31.7% (inactive)
CCCCSc1nc2c(cnn2-c2ccc(Cl)cc2)c(=O)[nH]1	233	-0.3% (inactive)	6.5% (inactive)	103	-23.4% (inactive)	111	-0.426 (inactive)	-9.3e-05 (inactive)	0.00579 (inactive)	16.7% (inactive)	16.6% (inactive)
CCOc1nc2ccccc2nc1NS(=O)(=O)c1ccccc1	769	-4.2% (inactive)	6.9% (inactive)	126	-10% (inactive)	132	-0.462 (inactive)	-0.000234 (inactive)	0.00417 (inactive)	15.8% (inactive)	20% (inactive)
CC(Oc1ccc(Br)cc1)C(=O)N1CCc2ccccc21 (stereo unspecified)	406	6.3% (inactive)	22.4% (inactive)	104	-97.2% (inactive)	119	-0.486 (inactive)	5.9e-05 (inactive)	0.00581 (inactive)	-4.76% (inactive)	-9.35% (inactive)
